Bioassay records (PubChem)
NF-kB neuron act – raises NF-kB expression in human neuronal cells; NF-kB reporter expression; hits give high values; hit rate 1.6% among 190,000; fold change at 12.5 µM; AID 1239; in the data active = fold change above about 3.3
STAT3 inh – STAT3 signaling inhibition; U3A cells, IL-6 STAT3-luciferase reporter, luminescence; host cell line lacks STAT1; inhibition, % at 5.5 µM; hit rate 0.89% among 190,000; AID 862;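 active = inhibition above the mean inhibition across all screened compounds plus 3 SD, cut at about 44% in these data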
APP 5'UTR act – APP 5'UTR luciferase reporter activation | activation, % at 2 µM | AID 1276 | hit rate 1% among 190,000 | SH-SY5Y APP 5'UTR luciferase reporter, luminescence; zero percent = DMSO vehicle wells;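 active = activation above a set limit, based on mean plus 3 SD of controls, cut at about 140% in these data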
STAT1 act – activators of IFN-gamma induced STAT1 signaling; NIH 3T3 STAT1-luciferase reporter, luminescence; 100% = IFN-gamma alone, no compound; activation (% of control), % at 5.5 µM; hit rate 2.6% among 200,000; AID 932;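 active = activation above the screen-wide mean activation plus 3 SD, cut at about 130% in these data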
STAT3 act – activators of IL-6 induced STAT3 signaling; AID 871; hit rate 0.91% among 190,000; activation (% of control), % at 5.6 µM; U3A cells, IL-6 STAT3-luciferase reporter, luminescence; 100% = signal with IL-6 EC80 alone;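 active = activation above the screen-wide mean of compound activation plus 3 SD, cut at about 130% in these data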
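Material: human U3A cells carrying STAT3-luciferase construct. Measured by: reporter luminescence signal. Timing: compound 1 h, then IL-6 6 h at 37 °C.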
STAT1 inh – reduces IFN-gamma driven STAT1 reporter signal; NIH 3T3 STAT1-luciferase reporter, luminescence; inhibition, % at 5.5 µM; hit rate 0.35% among 200,000; AID 920;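 active = inhibition above a set limit, the mean inhibition across all tested compounds plus 3 SD, cut at about 34% in these data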
Numbers stand for hits; . = inactive; / = no result shown. Sampled rows, rich in hits. Any-hit rate of the full collection: about 5.1%.

SMILES | NF-kB neuron act | STAT3 inh | APP 5'UTR act | STAT1 act | STAT3 act | STAT1 inh
Clc1ccc(-c2nc3n(n2)Cc2ccccc2-3)cc1 | 6.1 | . | 139 | 150 | . | .
c1ccc(-c2ncc3c(ccc4ccccc43)n2)cc1 | . | . | . | 141 | . | .
CC(=O)c1sc(N/N=C\c2ccccc2O)nc1C | 5.9 | . | . | . | . | .
Cc1c(C(=O)NC(C(C)C)C(C)C)cccc1[N+](=O)[O-] | . | . | . | . | . | .
Cc1ccc(NC(=O)/C=C/c2ccc(Cl)cc2)nc1 | . | . | . | 136.6 | 139.9 | .
CC(C)CN(C)C(=O)CCc1nnc(Cc2cccc(C(F)(F)F)c2)o1 | . | . | . | 133 | . | .
O=[N+]([O-])c1ccccc1N/N=C/c1c[nH]c2ccccc12 | 4.2 | . | 173 | 151 | 203 | .
COc1ccccc1NC(=O)Nc1ccc(Br)cn1 | . | . | . | . | . | .
Cc1csc(NC(=O)CSc2nsc(SCC(=O)Nc3nc(C)cs3)c2C#N)n1 | . | . | . | 132 | . | .
CC1CN(S(=O)(=O)c2cccc(C(=O)Nc3ccc4c(c3)CCC4)c2)CC(C)O1 (configuration not stated) | . | . | . | . | . | .
CC1CCN(c2cc(N3CCN(C(=O)c4ccc(F)c(F)c4)CC3)c([N+](=O)[O-])cc2F)CC1 | . | . | . | . | . | .
Cc1sc2ncnc(N3CCN(c4ncccn4)CC3)c2c1C | . | . | . | . | . | .
O=C(OCC(F)(F)F)c1cccc(COc2ccc3ccccc3c2)c1 | 8.14 | 102.4 | . | . | . | 87.5
CCOC(=O)c1cc2cc3ccccc3cc2[nH]1 | 3.4 | . | . | 136 | . | .
O=C(CNC(=O)c1ccc(S(=O)(=O)N2CCCC2)cc1)N/N=C/c1ccc(Cl)cc1Cl | . | . | . | . | . | .
Cc1ccccc1-n1c(SC/C(O)=C(\C#N)c2nc3ccccc3[nH]2)nnc1-c1ccncc1 | . | . | . | . | 133 | .
COc1ccccc1NC(=O)Cc1noc(CSc2nnc(C)n2C)n1 | . | . | . | . | . | .
O=C(/C=C/c1ccccc1)Nc1cc(S(=O)(=O)N2CCOCC2)ccc1N1CCCC1 | . | . | . | . | . | .
C1=Nc2ccccc2CN1c1ccccc1 | . | . | . | 130.2 | . | .
Cc1ccc2nc3ccc(N4CCCC4)nn3c(=O)c2c1 | . | . | . | 133.5 | . | .
Cc1nn(CC(=O)NCc2ccccc2F)c(C)c1[N+](=O)[O-] | . | . | . | . | . | .
Cc1csc(NC(=O)c2cn3ccccc3n2)n1 | . | 95.5 | . | . | . | 64.7
Cc1nc2nc(-c3ccccc3)cn2nc1C | 4.7 | . | . | . | . | .
CC(=O)c1ccc(NC(=O)c2cn(-c3ccccc3)nc2-c2ccncc2)cc1 | . | . | / | . | . | .
CCCCNC(=O)c1onc(CSc2ccccc2CC)c1C(=O)O | . | 120.3 | . | . | . | .
SMILES | NF-kB neuron act | STAT3 inh | APP 5'UTR act | STAT1 act | STAT3 act | STAT1 inh
C=CCN1N=C(c2ccc(NC(=O)c3ccccc3)cc2)CSC1=O | . | . | . | . | . | .
CN=c1scc(-c2ccc(Br)cc2)n1C | . | . | . | . | . | .
COc1ccc(NC(=O)c2cc(C(C)C)on2)c(OC)c1 | . | . | . | 138 | . | .
CCOC(=O)C(C(C)C)C(N)Cc1ccc(F)cc1 (configuration not stated) | . | . | . | . | . | .
CCCOc1ccc(-c2cc(C(F)(F)F)c(C#N)c(SCC(=O)O)n2)cc1 | . | . | . | . | . | .
NNC(=O)[C@H]1C[C@@H]1c1ccccc1 | . | . | . | . | . | .
CC(C)c1ccc(OCc2cccc(C(=O)N/N=C/c3cccnc3)c2)cc1 | . | 56.8 | . | . | . | 36.1
CC1(C(=O)NCC2CCCO2)Oc2cccnc2NC1=O (configuration not stated) | / | . | . | . | . | .
Cc1cccc(C2c3[nH]c4ccccc4c3CCN2C(=O)CN2CCOC2=O)n1 (configuration not stated) | . | . | . | . | 134.1 | .
COc1ccc(S(=O)(=O)N2CCCCC2)cc1 | . | . | . | . | . | .
Cc1ccc(NC(=O)c2ccc(CSc3nnc(C)s3)cc2)cc1 | 3.85 | . | . | . | . | .
O=C(CNC(=O)c1ccccc1)OC1CCCCC1 | . | . | . | 134.7 | . | .
O=C(Nc1cc2c(cc1Cl)OCCCO2)c1ccccc1 | . | . | . | 132.8 | . | .
Cc1ccc(COc2ccc(Br)cc2/C=N/O)cc1 | . | . | . | 135 | . | .
O=C(Nc1nc2ccccc2[nH]1)c1ccc(F)c(S(=O)(=O)N2CCOCC2)c1 | . | . | . | . | . | .
O=C(O)c1ccc(NC(=O)c2cn(-c3ccccc3)nc2-c2ccc(F)cc2)cc1 | . | . | . | 135 | . | .
CCOC(=O)C1=C(C)NC(SCC(=O)Nc2cc(C)on2)=C(C#N)C1c1cccs1 (configuration not stated) | . | . | . | . | . | 51
Cc1cccc(C(=O)O/N=C(\N)c2ccc(Br)cc2)c1 | 4 | . | . | . | . | .
COc1ccccc1-n1cnnc1SCC(=O)NCC1CCCO1 (configuration not stated) | . | . | . | . | . | .
FC(F)(F)c1cccc(NC(=S)NCC2COc3ccccc3O2)c1 (configuration not stated) | . | . | . | . | . | .
CCOc1ccc(-c2nnc(-c3ccncc3)o2)cc1 | . | . | . | 133.0 | . | .
CCn1c(N2CCN(CC(=O)c3c(C)n(C)c4ccccc34)CC2)nc2c1c(=O)[nH]c(=O)n2C | . | . | . | . | . | .
CCOC(=O)COn1c(=O)c(-c2cc3ccccc3o2)[n+]([O-])c2ccccc21 | . | . | . | 142.4 | 150.7 | .
CN(C(=O)CSc1nnc(-c2ccccc2)o1)c1c(N)n(Cc2ccccc2)c(=O)[nH]c1=O | . | . | . | . | . | .
O=C(Nc1ccc(Cl)cc1)Nc1nc(-c2ccccc2)cs1 | . | . | . | . | . | .
SMILES | NF-kB neuron act | STAT3 inh | APP 5'UTR act | STAT1 act | STAT3 act | STAT1 inh
O=C(COC(=O)CCS(=O)(=O)c1ccc(Cl)cc1)NCCc1ccccc1 | . | . | . | . | . | .
CCC(=O)Nc1c(C(=O)Nc2ccc3c(c2)OCCO3)oc2ccccc12 | . | . | . | 144.3 | . | .
NC(=S)Nc1cnc2ccccc2c1 | . | . | . | . | . | .
O=C(CSc1nnc(-c2csc3c2CCCC3)o1)Nc1ccccc1 | 3.4 | . | 203 | 138 | . | .
O=C(/C=C/Nc1ccc(F)c(F)c1)c1ccc(Br)cc1 | 8.07 | . | 163.4 | 141.1 | . | .
Fc1ccccc1-c1nc(-c2ccccc2)no1 | 6.5 | . | 157 | 130 | . | .
COc1ccc(OCc2nc3ccccc3[nH]2)cc1 | 3.95 | . | / | . | . | .
CC1CN(C(=O)C2CC2)C(C)CN1C(=O)C1CC1 (configuration not stated) | . | . | . | . | . | .
